Laboratory results: ChEMBL document CHEMBL3758142, “Synthesis and antimalarial activity of quinones and structurally-related oxirane derivatives” (Eur J Med Chem, 2016)

What was measured:
[1] = system: Plasmodium falciparum; assay: Antimalarial activity against chloroquine-sensitive NF54 isolated Plasmodium falciparum 3D7 infected in erythrocytes assessed as inhibition of parasitic growth after 48 hrs by optical microscopy; type: functional, organism-based; settings: 3D7, 48 h
Summary of the method: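 P. falciparum 3D7 in erythrocytes at 1% initial parasitemia, 2% hematocrit. Samples dissolved in DMSO at 10 mg/mL stock, diluted in complete medium to seven test concentrations. Each dilution tested in triplicate; 48 h at 37 °C. Growth inhibition read by optical microscopy of well contents.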

[2] = system: MRC5; assay: Cytotoxicity against human MRC5 cells assessed as cell growth inhibition after 48 hrs by alamar blue assay; type: cell-based; settings: MRC5, 48 h
Summary of the method: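 Human MRC-5 fibroblasts kept in DMEM with 10% FBS, 2 mM glutamine, streptomycin and penicillin at 37 °C, 5% CO2. Seeded at 2.5 × 10⁴ cells/well, 24 h, then DMSO-dissolved compounds diluted in medium were added; control wells held 0.1% DMSO final. Exposure 48 h; Alamar Blue added for the last 3 h; fluorescence read at 530–560 nm excitation.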

[3] = Selectivity index, ratio of IC50 for MRC5 cells to IC50 for chloroquine-sensitive NF54 isolated Plasmodium falciparum 3D7; type: toxicity, cell-based; settings: human; read-out: Ratio IC50

SMILES | IC50 [1] | IC50 [2] | selectivity ratio [3]
COC1=CC(=O)c2ccccc2C12CO2 (stereo not given) | > 50 µM | 116 µM | < 2.3
C=CCOC1=CC(=O)c2ccccc2C1=O | 5.18 µM | 64.8 µM | 12
C=CCOC1=CC(=O)c2ccccc2C12CO2 (stereo not given) | > 50 µM | 26.4 µM | < 0.53
O=C1C(Cl)=C(Cl)C2(CO2)c2ccccc21 (stereo not given) | 6.22 µM | 92.5 µM | 15
CC1(C)CCC2=C(O1)C1(CO1)c1ccccc1C2=O (stereo not given) | 3.71 µM | > 100 µM | > 27
O=C1C(Cl)=C(Cl)C2(CO2)C(Cl)=C1Cl | 3.95 µM | 368 µM | 93
NC1=CC(=O)c2ccccc2C12CO2 (stereo not given) | > 50 µM | > 100 µM | –
N#CC1=C(C#N)C(=O)C(Cl)=C(Cl)C1=O | > 50 µM | > 100 µM | –
O=C1C=C(Nc2ccccc2)C2(CO2)c2ccccc21 (stereo not given) | > 50 µM | 135 µM | < 2.7
COc1c(Cl)c(Cl)c(OC)c(C#N)c1C#N | > 50 µM | > 100 µM | –
NC1=CC(=O)c2ccccc2C1=O | 5.14 µM | 322 µM | 63
CC1(C)CC2=C(O1)C1(CO1)c1ccccc1C2=O (stereo not given) | > 50 µM | 55.7 µM | < 1.1
CC1(C)CC2=C(O1)C(=O)c1ccccc1C2=O | > 50 µM | 56.1 µM | < 1.1
O=C1C=C(Nc2ccccc2)C(=O)c2ccccc21 | 6.3 µM | > 100 µM | > 15
COC1=CC(=O)c2ccccc2C1=O [2-Methoxy-1,4-naphthoquinone] | > 50 µM | 5.2 µM | < 0.1
CC1(C)CCC2=C(O1)C(=O)c1ccccc1C2=O [ALPHA-LAPACHONE] | > 50 µM | > 100 µM | –
O=C1C(Cl)=C(Cl)C(=O)C(Cl)=C1Cl [CHLORANIL] | 22.4 µM | > 100 µM | > 4.4
O=C1C(Cl)=C(Cl)C(=O)c2ccccc21 [Dichlon] | 13.9 µM | 98.2 µM | 7.2
